Experimental data published in ChEMBL document CHEMBL3992565, “Discovery of [1,2,3]Triazolo[4,5-d]pyrimidine Derivatives as Novel LSD1 Inhibitors” (ACS Med Chem Lett, 2017).
Active and inactive are the calls of the source. The calls are words filed in the database; no cut-off is given here.

How the values were obtained:
MAO-A [1] = target: T1, MAO-A (Homo sapiens, UniProt P21397); assay: Inhibition of MAO-A (unknown origin) at 10 uM using luciferin-derived luminogenic substrate by MAO-Glo assay relative to control; details: MAO-A enzyme (unknown origin), probe luciferin-derived luminogenic substrate
T1 sequence (P21397 whole entry): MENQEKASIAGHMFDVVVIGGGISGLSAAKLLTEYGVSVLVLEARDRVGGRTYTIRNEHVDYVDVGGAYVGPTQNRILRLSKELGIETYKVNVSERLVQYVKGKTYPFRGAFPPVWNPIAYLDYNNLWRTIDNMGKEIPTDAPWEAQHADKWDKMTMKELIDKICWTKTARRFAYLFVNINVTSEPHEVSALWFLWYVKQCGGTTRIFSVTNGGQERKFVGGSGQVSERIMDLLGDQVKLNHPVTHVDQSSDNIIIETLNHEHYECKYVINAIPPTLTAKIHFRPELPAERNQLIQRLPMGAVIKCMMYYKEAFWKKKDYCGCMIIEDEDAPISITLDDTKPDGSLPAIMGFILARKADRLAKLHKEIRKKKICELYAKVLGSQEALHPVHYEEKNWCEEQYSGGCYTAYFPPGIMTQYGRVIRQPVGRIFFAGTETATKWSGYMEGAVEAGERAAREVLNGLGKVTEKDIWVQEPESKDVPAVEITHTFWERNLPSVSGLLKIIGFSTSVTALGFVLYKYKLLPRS

MAO-B [2] = target: T2, MAO-B (Homo sapiens, UniProt P27338); assay: Inhibition of MAO-B (unknown origin) at 10 uM using luciferin-derived luminogenic substrate by MAO-Glo assay relative to control; details: MAO-B enzyme (unknown origin), probe luciferin-derived luminogenic substrate
T2 sequence (P27338 whole entry): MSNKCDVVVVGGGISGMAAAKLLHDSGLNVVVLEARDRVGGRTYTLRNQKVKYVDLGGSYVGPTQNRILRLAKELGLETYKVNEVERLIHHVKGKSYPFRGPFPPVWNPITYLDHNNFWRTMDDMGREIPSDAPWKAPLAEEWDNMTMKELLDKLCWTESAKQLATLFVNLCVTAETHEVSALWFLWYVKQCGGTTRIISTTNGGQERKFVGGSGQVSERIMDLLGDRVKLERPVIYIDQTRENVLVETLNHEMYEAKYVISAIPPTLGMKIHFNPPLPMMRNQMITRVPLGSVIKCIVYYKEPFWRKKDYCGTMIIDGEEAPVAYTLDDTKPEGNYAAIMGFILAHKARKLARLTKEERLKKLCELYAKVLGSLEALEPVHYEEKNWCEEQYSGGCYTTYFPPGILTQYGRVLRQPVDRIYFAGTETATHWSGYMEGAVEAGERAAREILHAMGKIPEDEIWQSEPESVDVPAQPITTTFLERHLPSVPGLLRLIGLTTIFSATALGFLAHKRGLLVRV

MAO-A [3] = target: T1, MAO-A; assay: Inhibition of MAO-A (unknown origin) at 1 uM using luciferin-derived luminogenic substrate by MAO-Glo assay relative to control; details: MAO-A enzyme (unknown origin), probe luciferin-derived luminogenic substrate
MAO-B [4] = target: T2, MAO-B; assay: Inhibition of MAO-B (unknown origin) at 1 uM using luciferin-derived luminogenic substrate by MAO-Glo assay relative to control; details: MAO-B enzyme (unknown origin), probe luciferin-derived luminogenic substrate
MGC-803 [5] = assay: Effect on LSD1 expression in human MGC803 cells up to 4 uM after 5 days by DAPI staining based immunofluorescence assay; type: cell-based; details: mgc-803, 120 h
Method in brief: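 MGC-803 cells were seeded in 96-well plates and treated for 5 days at the indicated concentrations. LSD1 was stained by immunofluorescence, with DAPI used for cell counting. Each well was scored over 12 fields by high content analysis. Data are mean ± SD from at least three experiments.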

Homo sapiens [6] = species on record: Homo sapiens; assay: Activity at histone lysine methyltransferase in human MGC803 cells assessed as effect on H3K9me1 level up to 4 uM after 5 days by Western blot method; type: cell-based
Method in brief: (§1)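 MGC-803 gastric cancer cells, which overexpress LSD1, were treated at the indicated concentrations. Several histone methylation marks were then probed by Western blot. Each experiment was run independently at least three times.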

Homo sapiens [7] = species on record: Homo sapiens; assay: Activity at histone lysine methyltransferase in human MGC803 cells assessed as effect on H3K9me2 level up to 4 uM after 5 days by Western blot method; type: cell-based; method in brief: as §1
Homo sapiens [8] = species on record: Homo sapiens; assay: Activity at histone lysine methyltransferase in human MGC803 cells assessed as effect on H3K4me3 level up to 4 uM after 5 days by Western blot method; type: cell-based; method in brief: as §1
Homo sapiens [9] = species on record: Homo sapiens; assay: Activity at histone demethylase in human MGC803 cells assessed as effect on H3K9me1 level up to 4 uM after 5 days by Western blot method; type: cell-based; method in brief: as §1
Homo sapiens [10] = species on record: Homo sapiens; assay: Activity at histone demethylase in human MGC803 cells assessed as effect on H3K9me2 level up to 4 uM after 5 days by Western blot method; type: cell-based; method in brief: as §1
Homo sapiens [11] = species on record: Homo sapiens; assay: Activity at histone demethylase in human MGC803 cells assessed as effect on H3K4me3 level up to 4 uM after 5 days by Western blot method; type: cell-based; method in brief: as §1
MGC-803 [12] = assay: Antiproliferative activity against human MGC803 cells after 5 days by MTT assay; details: MGC-803, 120 h
MGC-803 [13] = assay: Antimigratory activity against human MGC803 cells at lower concentration after 24 hrs by Hoechst 33258 staining based transwell assay; type: functional, cell-based
Method in brief: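 Migration was measured by transwell assay read by high content analysis. MGC-803 cells were treated for 24 h at three low concentrations. Data are mean ± SD from at least three independent experiments, with significance at p < 0.01.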

MGC-803 [14] = assay: Antimigratory activity against human MGC803 cells assessed as accumulation of E-cadherin at 0.5 to 2 uM after 24 hrs by Western blot method; type: functional, cell-based
Method in brief: (§2)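 MGC-803 cells were exposed for 24 h to three low concentrations. E-cadherin (epithelial marker) and N-cadherin (mesenchymal marker) were then probed by Western blot. Data are mean ± SD from at least three experiments.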

MGC-803 [15] = assay: Antimigratory activity against human MGC803 cells assessed as decrease in N-cadherin level at 0.5 to 2 uM after 24 hrs by Western blot method; type: functional, cell-based; method in brief: as §2
[16] = target: T3, Lysine-specific histone demethylase 1A (Homo sapiens, UniProt O60341); assay: Inhibition of full length recombinant LSD1 (unknown origin) expressed in Escherichia coli […] using H3K4me2 as substrate by fluorescence assay
[17] = target: T3, Lysine-specific histone demethylase 1A; details: 600 uM

c1ccc(CSc2nc(Sc3ccccn3)c3nnn(Cc4ccccc4)c3n2)cc1
inhibition at 10 µM (MAO-A [1]): 59% | inhibition at 10 µM (MAO-B [2]): 39% | inhibition at 1 µM (MAO-A [3]): 34% | inhibition at 1 µM (MAO-B [4]): 11% | Activity (MGC-803 [5]): Non-Toxic | Activity (Homo sapiens [6]): inactive | Activity (Homo sapiens [7]): inactive | Activity (Homo sapiens [8]): inactive | Activity (Homo sapiens [9]): inactive | Activity (Homo sapiens [10]): inactive | Activity (Homo sapiens [11]): inactive | IC50 (MGC-803 [12]): 7.64 µM | Activity (MGC-803 [13]): Active | Activity (MGC-803 [14]): Active | Activity (MGC-803 [15]): Active

O=C(O)c1ccc(CN2CCC(CN[C@@H]3C[C@H]3c3ccccc3)CC2)cc1 [GSK2879552]
IC50 [16]: 0.041 µM | IC50 (MGC-803 [12]): > 125 µM | inhibition [17]: inactive
